# According to ChEMBL document CHEMBL4257587 (J Med Chem, 2018):
# The source made the active and inactive calls.
# Experiments:
# [1] = Intrinsic clearance in human liver microsomes at 0.5 uM preincubated with NADPH and measured up to 30 mins by LC-MS/MS analysis; type: ADME, microsome
# HepG2 [2] = experiment: cells; type: ADME, cell-based; details: Homo sapiens, HepG2, 48 h
# HepG2 [3] = experiment: Cytotoxicity against human HepG2 cells assessed as effect on mitochondrial membrane potential after 48 hrs by TMRM-staining based cell health assay; type: ADME; details: HepG2, 48 h
# [4] = test system: Mycobacterium tuberculosis; experiment: Antimycobacterial activity against Mycobacterium tuberculosis H37Rv ATCC 25618 after 6 days by resazurin-based assay; type: functional; details: H37Rv ATCC 25618, 144 h
# [5] = Intrinsic clearance in mouse liver microsomes at 0.5 uM preincubated with NADPH and measured up to 30 mins by LC-MS/MS analysis; type: ADME, microsome
# physchem = details: buffer, pH 7.4
# HepG2 [6] = experiment: Cytotoxicity against human HepG2 cells assessed as effect on membrane permeability after 48 hrs by TOTO-3 iodide-staining based cell health assay; type: ADME; details: HepG2, 48 h
# [7] = Cardiotoxicity in New Zealand white perfused rabbit heart left ventricular wedge assessed as drug concentration causing prolongation of Tp-e interval time by electrophysiology assay; type: toxicity, tissue-based, Oryctolagus cuniculus, Heart left ventricle
# [8] = Cardiotoxicity in New Zealand white perfused rabbit heart left ventricular wedge assessed as prolongation of Tp-e interval time at 10 uM by electrophysiology assay relative to control; type: toxicity, tissue-based, Oryctolagus cuniculus, Heart left ventricle
# [9] = Cardiotoxicity in New Zealand white perfused rabbit heart left ventricular wedge assessed as prolongation of QT interval at 10 uM by electrophysiology assay; type: toxicity, tissue-based, Oryctolagus cuniculus, Heart left ventricle
# [10] = Cardiotoxicity in New Zealand white perfused rabbit heart left ventricular wedge assessed as prolongation of QRS interval time at 30 uM by electrophysiology assay relative to control; type: toxicity, tissue-based, Oryctolagus cuniculus, Heart left ventricle
# Mus musculus [11] = experiment: Oral bioavailability in C57BL/6 mouse at 49.2 mg/kg via gavage by LC-MS/MS analysis; type: ADME, organism-based; details: in vivo
# Mus musculus [12] = experiment: AUC in C57BL/6 mouse at 49.2 mg/kg, po via gavage by LC-MS/MS analysis; type: ADME, organism-based; details: in vivo
# [13] = test system: Mycobacterium tuberculosis; experiment: Antimycobacterial activity against Mycobacterium tuberculosis H37Rv ATCC 25618 assessed as reduction in cell viability after 7 days by bacTiter-Glo assay; type: functional; details: H37Rv ATCC 25618, 168 h
# [14] = Half life in C57BL/6 mouse at 4 mg/kg, iv by LC-MS/MS analysis; type: ADME, organism-based; details: in vivo
# In short: (§1)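 Female C57BL/6 mice (18−20 g), single intravenous dose in 5% DMSO/20% Encapsin. Tail-vein whole blood (25 μL) was taken from each mouse (n = 5) at 5, 15 and 30 min and 1, 2, 4 and 8 h postdose, and compound concentration was measured in peripheral whole blood.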
# [15] = Volume of distribution at steady state in C57BL/6 mouse at 4 mg/kg, iv by LC-MS/MS analysis; type: ADME, organism-based; details: in vivo, read-out: Vdss; in short: as §1
# [16] = test system: Mycobacterium tuberculosis; experiment: Antimycobacterial activity against Mycobacterium tuberculosis clinical isolates after 6 days by resazurin-based assay; type: functional; details: 144 h
# [17] = Cmax in C57BL/6 mouse at 49.2 mg/kg, po via gavage by LC-MS/MS analysis; type: ADME, organism-based; set-up: dose 49.2 mg/kg, route oral; details: in vivo
# [18] = Cytotoxicity against human HepG2 cells after 48 hrs by cellTiter-Glo assay; type: cell-based; details: read-out: TC50
# [19] = Oral bioavailability in C57BL/6 mouse at 44 mg/kg via gavage by LC-MS/MS analysis; type: ADME, organism-based; details: in vivo
# Mus musculus [20] = experiment: Toxicity in Mycobacterium tuberculosis H37Rv infected C57BL/6 mouse assessed as drug tolerability at >50 mg/kg, po administered once daily for 8 days starting following day after infection and measured at 24 hrs post last dose; type: organism-based; details: in vivo
# [21] = test system: Mycobacterium tuberculosis; experiment: Antibacterial activity against Mycobacterium tuberculosis H37Rv infected in C57BL/6 mouse assessed as efficacious dose casing 2 log reduction in colony forming units administered orally once daily for 8 days starting following day after infection and measured at 24 hrs post last dose; type: functional; details: po
# In short: (§2)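 Female C57BL/6 mice, 8−10 weeks old, infected intratracheally with 100 000 CFU of H37Rv. Oral dosing once daily for 8 days began 1 day post-infection. Lungs were harvested 24 h after the last dose, homogenised and plated on 7H11 with 10% OADC and 0.4% charcoal for 18 days at 37 °C. Log10 CFU was fitted to a sigmoidal dose-response curve, and ED99 was defined as a 2-log CFU drop versus untreated.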
# [22] = Volume of distribution at steady state in C57BL/6 mouse at […], iv by LC-MS/MS analysis; type: ADME, organism-based; details: in vivo, read-out: Vdss
# [23] = Half life in C57BL/6 mouse at […], iv by LC-MS/MS analysis; type: ADME, organism-based; details: in vivo
# [24] = AUC in C57BL/6 mouse at 44 mg/kg, po via gavage by LC-MS/MS analysis; type: ADME, organism-based; details: in vivo
# [25] = test system: Mycobacterium tuberculosis; experiment: Antibacterial activity against Mycobacterium tuberculosis H37Rv infected in C57BL/6 mouse assessed as reduction in colony forming units administered orally once daily for 8 days starting following day after infection and measured at 24 hrs post last dose relative to untreated control; type: functional; in short: as §2
# [26] = Cmax in C57BL/6 mouse at 44 mg/kg, po via gavage by LC-MS/MS analysis; type: ADME, organism-based; set-up: dose 44 mg/kg, route oral; details: in vivo
# [27] = Clearance in C57BL/6 mouse at […], iv by LC-MS/MS analysis; type: ADME, organism-based; details: in vivo
# [28] = AUC in C57BL/6 mouse at 18.7 mg/kg, po via gavage by LC-MS/MS analysis; type: ADME, organism-based; details: in vivo
# [29] = Volume of distribution at steady state in C57BL/6 mouse at 3.6 mg/kg, iv by LC-MS/MS analysis; type: ADME, organism-based; details: in vivo, read-out: Vdss; in short: as §1
# [30] = Half life in C57BL/6 mouse at 3.6 mg/kg, iv by LC-MS/MS analysis; type: ADME, organism-based; details: in vivo; in short: as §1
# [31] = Clearance in C57BL/6 mouse at 3.6 mg/kg, iv by LC-MS/MS analysis; type: ADME, organism-based; details: in vivo; in short: as §1
# [32] = Cmax in C57BL/6 mouse at 18.7 mg/kg, po via gavage by LC-MS/MS analysis; type: ADME, organism-based; set-up: dose 18.7 mg/kg, route oral; details: in vivo
# [33] = Oral bioavailability in C57BL/6 mouse at 18.7 mg/kg via gavage by LC-MS/MS analysis; type: ADME, organism-based; details: in vivo
# [34] = Clearance in C57BL/6 mouse at 4.5 mg/kg, iv by LC-MS/MS analysis; type: ADME, organism-based; details: in vivo
# [35] = Half life in C57BL/6 mouse at 4.5 mg/kg, iv by LC-MS/MS analysis; type: ADME, organism-based; details: in vivo
# [36] = Volume of distribution at steady state in C57BL/6 mouse at 4.5 mg/kg, iv by LC-MS/MS analysis; type: ADME, organism-based; details: in vivo, read-out: Vdss
# [37] = Oral bioavailability in C57BL/6 mouse at 45 mg/kg via gavage by LC-MS/MS analysis; type: ADME, organism-based; details: in vivo
# [38] = Cmax in C57BL/6 mouse at 45 mg/kg, po via gavage by LC-MS/MS analysis; type: ADME, organism-based; set-up: dose 45 mg/kg, route oral; details: in vivo
# [39] = AUC in C57BL/6 mouse at 45 mg/kg, po via gavage by LC-MS/MS analysis; type: ADME, organism-based; details: in vivo
Compound,CLH [1] [mL/min/g],IC50 (HepG2 [2]) [µM],IC50 (HepG2 [3]) [µM],MIC90 [4] [µM],CLH [5] [mL/min/g],solubility kinetic at 1 h (physchem) [µM],IC50 (HepG2 [6]) [µM],other results
CC(C)(C)c1ccc(CN2CCC3(CCOCC3)CC2)cc1,0.95,> 200,> 200,5,2.25,≥ 399,> 200,–
CC(C)(C)c1ccc(CN2CCC3(CCCCO3)CC2)cc1,3.2,129,135,0.21,18.1,–,–,Activity [7]: 10 µM; Activity [8]: 44.4%; Activity [9]: 12.2%; Activity [10]: 25.4%
FC(F)(F)Oc1ccc(Oc2ccc(CN3CCC4(CCCCC4)CC3)cc2)cc1,0.5,25.9,21.8,0.1,2.8,< 1,28.3,–
c1cc2c(s1)CCOC21CCN(Cc2ccc3c(c2)OCCO3)CC1,25,–,–,0.3,> 30,266,–,F (Mus musculus [11]): 14.6%; AUC (Mus musculus [12]): 1780 ng·h/mL; MIC80 [13]: 0.25 µM; half-life [14]: 0.7 h; Vd [15]: 7.4 L/kg; MIC90 [16]: 0.6 µM; Cmax [17]: 470 ng/mL; CC50 at 48 h [18]: 36 µM
CC(C)(C)c1ccc(CN2CCC3(CC2)OCCCO3)cc1,1.4,> 200,> 200,2.5,13.5,374,> 200,–
CC(C)(C)c1ccc(CN2CCC3(CC2)OCCCCO3)cc1,4.1,166,170,5,27,194,> 200,–
FC(F)(F)Oc1ccc(Oc2ccc(CN3CCC4(CCNC4)CC3)cc2)cc1,–,4.9,6.6,> 5,–,117,5.7,–
O=C1OCCC12CCN(Cc1ccc(Oc3ccc(OC(F)(F)F)cc3)cc1)CC2,–,74.1,> 200,> 5,–,121,75.9,–
FC(F)(F)Oc1ccc(Oc2ccc(N3CCC4(CC3)OCCc3sccc34)cc2)cc1,0.6,11,–,0.06,1.2,–,–,bioavailability [19]: 42.6%; Activity (Mus musculus [20]): Non-Toxic; ED99 [21]: 11.6 mg/kg; Vd [22]: 10.4 L/kg; half-life [23]: 3.2 h; AUC [24]: 8740 ng·h/mL; Activity [25]: 4.2 log10CFU; Cmax [26]: 1270 ng/mL; clearance [27]: 36.3 mL/min/kg
CN1CCCC2(CCN(Cc3ccc(Oc4ccc(OC(F)(F)F)cc4)cc3)CC2)C1,–,6.9,12.2,2.5,–,205,8,–
CC(C)(C)c1ccc(CN2CCC3(CCCOC3)CC2)cc1,7.3,> 200,> 200,0.63,48,363,> 200,–
c1ccc(Oc2ccc(CN3CCC4(CC3)OCCc3sccc34)cc2)cc1,12,–,–,0.05,28.8,–,–,AUC [28]: 100 ng·h/mL; Vd [29]: 19.4 L/kg; half-life [30]: 3.9 h; clearance [31]: 67.7 mL/min/kg; Cmax [32]: 50 ng/mL; bioavailability [33]: 1.5%
NNC(=O)c1ccncc1,–,–,–,–,–,–,–,Activity [25]: Active
FC(F)(F)Oc1ccc(Oc2ccc(CN3CCC4(CC3)OCCO4)cc2)cc1,–,46.9,53.8,> 5,–,52,49.8,–
FC(F)(F)Oc1ccc(Oc2ccc(CN3CCC4(CC3)OCCCO4)cc2)cc1,< 0.5,26.3,28.8,0.65,< 0.5,53,25.7,–
FC(F)(F)Oc1ccc(Oc2ccc(CN3CCC4(CCCCO4)CC3)cc2)cc1,1.7,38.7,46.3,0.31,1.2,< 1,43.7,–
FC(F)(F)Oc1ccc(Oc2ccc(CN3CCCCC3)cc2)cc1,–,44.2,49.5,> 5,–,156,46.3,–
Brc1ccc(Nc2ccc(CN3CCC4(CC3)OCCc3sccc34)cc2)cc1,1.5,–,–,0.2,0.9,–,–,clearance [34]: 19.8 mL/min/kg; half-life [35]: 7.3 h; Vd [36]: 12 L/kg; bioavailability [37]: 84.6%; Cmax [38]: 1020 ng/mL; AUC [39]: 17900 ng·h/mL
